Assay outcomes (PubChem BioAssay)
Compounds with a hit are over-represented: about 0.7% of the library has one in this group of screens.
proCasp7 act – activates human procaspase-7, counter-screen for procaspase-3 activators; P55210; recombinant procaspase-7, Ac-DEVD-pNA absorbance 405 nm; D23A/D198A/D206A triple mutant, cannot self-cleave; scale: DMSO 0, 5 µM enzyme 100; activation, % at 8.5 µM; 330,000 tested, 0.093% active; AID 463210;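 active = percent activation above the screen-wide mean plus 3 SD, cut at about 25% in these data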
Target sequence (P55210 whole entry D23A/D198A/D206A): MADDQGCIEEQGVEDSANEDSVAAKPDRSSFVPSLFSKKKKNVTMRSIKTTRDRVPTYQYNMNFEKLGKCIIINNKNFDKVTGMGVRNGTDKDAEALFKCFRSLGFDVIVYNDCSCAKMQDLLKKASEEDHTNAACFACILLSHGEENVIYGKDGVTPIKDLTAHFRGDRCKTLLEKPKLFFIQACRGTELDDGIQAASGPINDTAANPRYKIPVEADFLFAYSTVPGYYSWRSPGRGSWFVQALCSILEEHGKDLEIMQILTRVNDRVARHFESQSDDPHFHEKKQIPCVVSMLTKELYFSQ
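signal = Epi-absorbance of released pNA at 405 nm, two timepoints | assay system = Uncleavable procaspase-7 mutant enzyme | reagent = Ac-DEVD-pNA substrate, 400 µM as added | times = 1 h enzyme–compound preincubation and 2 h substrate reaction, both 25 °C | benchmarks = low DMSO alone, high DMSO plus 5 µM PC-7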
procasp3 activ – activates human procaspase-3 | recombinant procaspase-3 D3A, Ac-DEVD-pNA absorbance 405 nm | 330,000 tested, 0.11% active | P42574 | AID 463141 | activation, % at 8.5 µM;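 active = activation above the mean of all tested compounds plus 3 SD, cut at about 21% in these data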
Target sequence (P42574 whole entry D9A/D28A/D175A): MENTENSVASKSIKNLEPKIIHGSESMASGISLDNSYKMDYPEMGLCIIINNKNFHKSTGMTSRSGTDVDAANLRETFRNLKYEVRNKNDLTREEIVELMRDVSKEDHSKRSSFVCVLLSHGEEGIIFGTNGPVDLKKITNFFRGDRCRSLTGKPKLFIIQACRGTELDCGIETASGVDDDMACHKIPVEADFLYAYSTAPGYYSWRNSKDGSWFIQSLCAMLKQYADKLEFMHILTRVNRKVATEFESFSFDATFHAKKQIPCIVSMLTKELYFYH
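Test system: Procaspase-3 D3A mutant; medium: Zinc-free HEPES/NaCl buffer with 0.01% Triton X-100 at pH 7.4; reagent: DEVD-pNA substrate; doses: one concentration, 8.5 µM nominal, 0.8% DMSO; times: 1 h preincubation plus 2 h reaction at 25 °C; signal: Epi-absorbance at 405 nm of released p-nitroaniline, 0 and 120 min; replicates: singlicate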
GAA850 FXN act – activators of GAA850 frataxin (FXN) promoter. HEK293 lucGAA850 FXN promoter luciferase reporter, 24 h; percent of 10 µM SAHA response. activation, % at 6 µM. 360,000 tested, 0.56% active. AID 540364;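 active = activation above the average of all compounds screened plus 3 SD, cutoff fixed separately per campaign, cut at about 7.5% in these data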
proCasp7 act trip – counter-screen: procaspase-7 (human) activation in triplicate. activation, % at 8.5 µM. recombinant procaspase-7, Ac-DEVD-pNA absorbance; asp23/198/206-to-Ala mutant, cannot self-cleave. 210 tested, under 10 active. shares compounds with procasp3 activ;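 active = mean activation above a set limit taken from an earlier procaspase-7 screen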
procasp3 conf – procaspase-3 (human) activation, confirmed. shares compounds with procasp3 activ. recombinant PC-3 D3A, Ac-DEVD-pNA absorbance 405 nm; 100% is higher-enzyme control. activation, % at 8.5 µM. 210 tested, 10% active. AID 488954;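 active = mean activation above a set limit carried over from the earlier primary screen, cut at about 22% in these data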
PC3 dual counter – activates human procaspase-3, dual activator counter-screen. shares compounds with proCasp7 act. recombinant PC-3 D3A, Ac-DEVD-pNA absorbance 405 nm; aspartates 9, 28, 175 changed to alanine; 100% = enzyme control. activation, % at 8.5 µM. 290 tested, under 10 active;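 active = mean percent activation across triplicates above a set limit taken from the earlier primary procaspase-3 screen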
Procasp7 act – confirmation of dual procaspase activators: human procaspase-7 activation | shares compounds with proCasp7 act | recombinant procaspase-7, Ac-DEVD-pNA absorbance 405 nm; D23A/D198A/D206A mutant that cannot self-cleave | activation, % at 8.5 µM | 290 tested, under 10 active;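 active = mean activation above a set limit carried over from the earlier primary screen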
GAA30 counter – GAA30 FXN promoter activation counter-screen | activation, % at 6 µM | HEK293 lucGAA30 FXN promoter luciferase, 24 h; DMSO = 0%, 5 µM ipriflavone = 100% | shares compounds with GAA850 FXN act | 1,900 tested, 66% active | AID 588350;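 active = mean activation above the mean of solvent-only control wells plus 3 SD, cut at about 22% in these data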;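 also: counterscreen of GAA850 promoter hits where activity marks nonselective or luminescence artifacts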
FXN GAA850 conf – GAA850 FXN promoter activation confirmation. activation, % at 6 µM. AID 588351. 1,900 tested, 86% active. shares compounds with GAA850 FXN act. HEK293 lucGAA850 FXN promoter luciferase reporter, 24 h; 100% = activation by SAHA;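 active = mean activation above a set limit taken from the primary screen, cut at about 8% in these data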
Hits are given with their value; i = inactive; nt = not tested or not shown.

SMILES	proCasp7 act	procasp3 activ	GAA850 FXN act	others
CCC(C)NC(=O)c1c(N)n(Cc2ccc3c(c2)OCO3)c2nc3ccccc3nc12 (stereo not given)	i	70	i	proCasp7 act trip=i;procasp3 conf=i
O=C1CC(=O)N(c2cccc(F)c2)C(=O)N1	i	i	i
CS(=O)(=O)NNP(=O)(NNS(C)(=O)=O)NC(=O)c1ccccc1	i	i	i
CN1CCN(C(=O)COc2ccc(-c3nc4ccccc4s3)cc2)CC1	i	i	i
CCNC(=O)C1OC(n2cnc3c(N)ncnc32)C(O)C1O (stereo not given)	i	i	10	GAA30 counter=i;FXN GAA850 conf=26
COc1ccc(/C=N/N=C(/N)N[N+](=O)[O-])c(OC)c1	i	i	9.7	GAA30 counter=75;FXN GAA850 conf=26
CN(C)[C@@H]1C(=O)C(C(N)=O)=C(O)[C@@]2(O)C(=O)C3=C(O)c4c(O)cccc4[C@@](C)(O)[C@H]3C[C@@H]12	i	i	nt
C=C1C(=O)OC2CC3(C)OC3CCC(C)=CC(OC(C)=O)C12 (stereo not given)	nt	nt	i
CC1(C)C2([N+](=O)[O-])CN3CC1([N+](=O)[O-])CN(C2)C3c1ccccn1 (stereo not given)	i	i	i
O=C1Nc2ccccc2/C1=C/c1cnc[nH]1	i	i	i
Cc1ccsc1C(=O)C1CCCN(Cc2sc(N(C)C)nc2Cl)C1 (stereo not given)	i	i	i
CC(=O)O[C@@H]1/C=C/[C@](C)(O)C[C@@H](C)C/C=C/[C@H]2[C@@H]3O[C@]3(C)[C@@H](C)[C@H]3[C@H](Cc4ccccc4)NC(=O)[C@@]312	i	i	18
COC(=O)C[C@]1(C(=O)OC)CN(C#N)N(c2ccc(Cl)cc2)C12c1ccccc1-c1ccccc12	i	i	i
COc1ccccc1C(=O)Nc1ccc2c(c1)CC1(C(=O)N(C)C(=O)N(C)C1=O)C1CCCN21 (stereo not given)	i	i	i
CC[C@@H]1C=CC=CC[C@H](C)[C@@H](O)[C@@H](C)C(=O)[C@H](C)[C@@H](O)[C@H](C)C(=O)[C@H](C)[C@@H](O)[C@H](C)C=CC(=O)O[C@H]2[C@@H](C)[C@@H](CC1)O[C@@]1(CC[C@@H](C)[C@@H](C[C@H](C)O)O1)[C@@H]2C	i	i	nt
COc1ccc(-c2nc3ccc(C(=O)N4CCC5(CC4)OCCO5)cc3nc2-c2ccc(OC)cc2)cc1	52	30	i	PC3 dual counter=i;Procasp7 act=i
CS(=O)(=O)NNP(=O)(NNS(C)(=O)=O)NC(=O)c1ccc(Br)cc1	i	i	i
O=C1/C(=C/c2ccc([N+](=O)[O-])cc2)N2CCC1CC2	i	i	i
CN(C)C1C(=O)C(C(N)=O)=C(O)C2(O)C(=O)C3=C(O)c4c(O)cccc4C(C)(O)C3CC12 (stereo not given)	i	i	17
COc1ccc(OC(=O)N(C)C[C@H]2OCc3cnnn3CCCC(=O)N([C@H](C)CO)C[C@@H]2C)cc1	nt	nt	i
CCCNc1oc(-c2cccc3ccccc23)nc1C#N	32	33	i	PC3 dual counter=i;Procasp7 act=i
Nc1c(C(=O)OCc2ccccc2)c2nc3ccccc3nc2n1Cc1cccs1	i	i	i
CCC(C)NC(=O)c1c(N)n(CC2CCCO2)c2nc3ccccc3nc12 (stereo not given)	i	i	i
COc1ccc(-n2c(C)nc3cc(C(=O)N4CCC5(CC4)OCCO5)ccc32)cc1	i	i	i
N/C(=N\N=C/c1ccc(-c2ccc(O)c(C(=O)O)c2)o1)N[N+](=O)[O-]	i	i	i
SMILES	proCasp7 act	procasp3 activ	GAA850 FXN act	others
CC[C@H]1CN2CC[C@@]3(C(=O)Nc4ccccc43)[C@@H]2C[C@@H]1/C(=C\OC)C(=O)OC	i	i	i
O=C1Nc2ccccc2C(c2ccccc2)=NC1O (stereo not given)	i	i	i
C[C@]12C=CC(=O)C=C1C=C[C@@H]1C2CC[C@]2(C)C(=O)CCC12 (stereo not given in full)	i	i	i
CC(C)CCNC(=O)c1c(N)n(CC2CCCO2)c2nc3ccccc3nc12 (stereo not given)	i	25	i	proCasp7 act trip=i;procasp3 conf=i
C=C1C(=O)O[C@@H]2C[C@@H](C)[C@H]3C=CC(=O)[C@]3(O)C[C@@H]12	i	i	14
CCOc1cccc(=NC2CCCCC2)c2c(C)n(C)c(C)c12	i	i	i
C/C=C(\C)C(=O)OC1C(C)=C2C(C1OC(=O)CCCCC)C(C)(OC(C)=O)CC(OC(=O)CCC)C1(O)C2OC(=O)C1(C)O (stereo not given)	i	i	nt
Cn1cccc1/C=C1\C(=O)NC(=O)N(Cc2ccccc2)C1=O	i	i	8.0	GAA30 counter=i;FXN GAA850 conf=24
COC(=O)[C@@H]1[C@@H](C(=O)OC)C2(c3ccccc3-c3ccccc32)N(c2ccc(Cl)cc2)N1C#N	i	i	13	GAA30 counter=i;FXN GAA850 conf=i
COc1ccc2c(c1)/C(=C/c1cnc[nH]1)C(=O)N2	i	i	43	GAA30 counter=116;FXN GAA850 conf=76
CCC(C)NC(=O)c1c(N)n(CCCOC)c2nc3ccccc3nc12 (stereo not given)	i	i	i
COc1ccc(OC(=O)N(C)C[C@@H]2OCc3ccccc3-c3c(n(C)c4ccccc34)C(=O)N([C@H](C)CO)C[C@@H]2C)cc1	nt	nt	12	GAA30 counter=i;FXN GAA850 conf=9.1
CCC(C)OC(=O)c1c(N)n(Cc2cccs2)c2nc3ccccc3nc12 (stereo not given)	i	23	i	proCasp7 act trip=i;procasp3 conf=i
CC(=O)O[C@@H]1/C=C/[C@](C)(O)C[C@@H](C)C/C=C/[C@H]2[C@H](O)[C@@](C)(O)[C@@H](C)[C@H]3[C@H](Cc4ccccc4)NC(=O)[C@@]312	i	i	i
Cn1cccc1/C=C1/C(=O)NC(=O)N(Cc2ccccc2)C1=O	i	i	i
